# Test results published in ChEMBL document CHEMBL1128739, “Structure-activity relationships in the 8-amino-6,7,8,9-tetrahydro-3H-benz[e]indole ring system. 2. Effects of 8-amino nitrogen substitution on serotonin receptor binding and pharmacology” (J Med Chem, 1995).
# Calls of active or inactive are those of the source. The calls are words filed in the database; no cut-off is given here.
# What was measured:
# Rattus norvegicus [1] = test: The compound was tested in vivo for biochemical effect against the changes in different brain area levels of DOPA in reserpinized rat corpus striatum at dose 12.5 uM/kg; inactive; assay type: functional, organism-based
# Method in brief: (§1)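 Male Sprague-Dawley rats (200-300 g) pretreated with reserpine 5 mg/kg sc 18 h before. Injection volume 5 mL/kg, test solutions at neutral pH. DOPA and 5-HTP in limbic system, striatum and hemispheres measured by HPLC with electrochemical detection. Dose-response curves from four to six dose levels (n = 4) per brain area.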
# Rattus norvegicus [2] = test: In vivo changes in different brain area levels of 5-HTP in reserpinized rat corpus striatum.; assay type: functional
# Method in brief: (§2)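 Male Sprague-Dawley rats (200-300 g) pretreated with reserpine 5 mg/kg sc 18 h before. Injection volume 5 mL/kg at neutral pH. Brain-region 5-HTP measured by HPLC with electrochemical detection. Dose-response curves used four to six doses, n = 4.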
# D(2) dopamine receptor = D(2) dopamine receptor (Rattus norvegicus, UniProt P61169); test: In vitro binding affinity against cloned mammalian Dopamine receptor D2 expressed in CHO cells using [3H]U-86170 as radioligand; assay type: cell-based; settings: read-out: Ki
# Chain of D(2) dopamine receptor (P61169 whole entry): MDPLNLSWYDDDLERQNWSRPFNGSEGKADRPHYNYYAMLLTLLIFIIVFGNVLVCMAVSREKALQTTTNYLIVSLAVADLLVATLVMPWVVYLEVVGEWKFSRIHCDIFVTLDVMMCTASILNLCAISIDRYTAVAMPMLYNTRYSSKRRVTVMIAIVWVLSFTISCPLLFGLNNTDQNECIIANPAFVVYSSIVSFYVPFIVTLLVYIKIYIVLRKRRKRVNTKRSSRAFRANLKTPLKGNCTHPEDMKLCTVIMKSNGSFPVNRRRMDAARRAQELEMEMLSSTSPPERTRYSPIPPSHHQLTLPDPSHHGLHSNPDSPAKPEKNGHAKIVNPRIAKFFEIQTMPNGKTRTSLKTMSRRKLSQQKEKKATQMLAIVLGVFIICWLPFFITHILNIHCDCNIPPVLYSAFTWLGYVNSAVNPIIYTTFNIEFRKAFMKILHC
# Method in brief: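 Membranes from CHO cells (20-60 μg protein) in 20 mM HEPES, 10 mM MgSO4, pH 7.4. Nonspecific binding defined with excess haloperidol. 11 concentrations, each in duplicate. Incubated 1 h at room temperature, then filtered and counted. IC50 from a one-site competition fit, converted to Ki by Cheng-Prusoff.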
# Rattus norvegicus [3] = test: The compound was tested in vivo for biochemical effect against the changes in different brain area levels of DOPA in reserpinized rat limbic system at dose 12.5 uM/kg; inactive; assay type: functional, organism-based; method in brief: as §1
# [4] = biological target: 5-hydroxytryptamine receptor 1B (Homo sapiens, UniProt P28222); test: In vitro binding affinity against cloned mammalian 5-hydroxytryptamine 1D receptor beta expressed in CHO cells, by using [3H]5-HT as radioligand; assay type: cell-based
# Chain of 5-hydroxytryptamine receptor 1B (P28222 whole entry): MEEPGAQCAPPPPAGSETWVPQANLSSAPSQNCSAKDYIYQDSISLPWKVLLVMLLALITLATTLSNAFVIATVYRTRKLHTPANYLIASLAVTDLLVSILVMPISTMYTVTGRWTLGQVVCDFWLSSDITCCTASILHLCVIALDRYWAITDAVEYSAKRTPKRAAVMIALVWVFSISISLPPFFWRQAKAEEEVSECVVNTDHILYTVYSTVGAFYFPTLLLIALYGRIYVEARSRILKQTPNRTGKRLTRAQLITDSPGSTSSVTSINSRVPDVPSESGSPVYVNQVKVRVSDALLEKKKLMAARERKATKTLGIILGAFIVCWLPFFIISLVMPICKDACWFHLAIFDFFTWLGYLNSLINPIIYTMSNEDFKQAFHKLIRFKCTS
# Method in brief: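 Membranes from CHO cells stably expressing the cloned receptor, made by mechanical disruption in ice-cold Tris/EDTA/EGTA pH 7.4 and differential centrifugation. [3H]serotonin at 1.7 nM in 50 mM Tris, 5 mM MgCl2, 0.1% ascorbic acid, pH 7.4. 11 drug concentrations in duplicate, 1 h at room temperature protected from light, then filtration. Excess serotonin defines nonspecific binding. One-site IC50 fit, Ki by Cheng-Prusoff.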
# Rattus norvegicus [5] = test: In vivo for biochemical effect against brain area levels of 5-HTP in reserpinized rat hemispheres (mainly cortex).; assay type: functional; method in brief: as §1
# Rattus norvegicus [6] = test: The compound was tested in vivo for biochemical effect against the changes in different brain area levels of DOPA in reserpinized rat hemispheres (mainly cortex)at dose 12.5 uM/kg; inactive; assay type: functional, organism-based; method in brief: as §1
# [7] = biological target: 5-hydroxytryptamine receptor 1D (Homo sapiens, UniProt P28221); test: In vitro binding affinity against cloned mammalian 5-hydroxytryptamine 1D receptor alpha expressed in CHO cells, by using [3H]5-HT as radioligand; assay type: cell-based
# Chain of 5-hydroxytryptamine receptor 1D (P28221 whole entry): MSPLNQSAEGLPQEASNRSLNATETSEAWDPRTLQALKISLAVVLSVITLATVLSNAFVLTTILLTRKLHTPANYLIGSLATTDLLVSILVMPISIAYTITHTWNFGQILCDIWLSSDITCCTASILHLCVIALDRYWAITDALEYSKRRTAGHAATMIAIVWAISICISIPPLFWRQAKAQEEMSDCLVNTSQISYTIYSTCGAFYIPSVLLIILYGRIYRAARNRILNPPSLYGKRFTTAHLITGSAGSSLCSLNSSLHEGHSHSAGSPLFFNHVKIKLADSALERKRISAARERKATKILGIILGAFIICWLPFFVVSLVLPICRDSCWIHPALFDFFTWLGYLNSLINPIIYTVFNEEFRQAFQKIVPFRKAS
# Method in brief: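 Competition binding on CHO-cell membranes (20-60 μg protein) in 50 mM Tris, 5 mM MgCl2, 0.1% ascorbic acid, pH 7.4. Nonspecific binding defined with excess serotonin. 11 drug concentrations, each in duplicate. Incubated 1 h at room temperature, protected from light, then filtered and scintillation counted. IC50 taken from a one-site fit; Ki by Cheng-Prusoff.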
# Rattus norvegicus [8] = test: In vivo changes in different brain area levels of 5-HTP in reserpinized rat limbic system.; assay type: functional; method in brief: as §2
# D(3) dopamine receptor = D(3) dopamine receptor (Rattus norvegicus, UniProt P19020); test: In vitro binding affinity against cloned mammalian Dopamine receptor D3 expressed in CHO cells by, using [3H]-spiperone as radioligand; assay type: cell-based
# Chain of D(3) dopamine receptor (P19020 whole entry): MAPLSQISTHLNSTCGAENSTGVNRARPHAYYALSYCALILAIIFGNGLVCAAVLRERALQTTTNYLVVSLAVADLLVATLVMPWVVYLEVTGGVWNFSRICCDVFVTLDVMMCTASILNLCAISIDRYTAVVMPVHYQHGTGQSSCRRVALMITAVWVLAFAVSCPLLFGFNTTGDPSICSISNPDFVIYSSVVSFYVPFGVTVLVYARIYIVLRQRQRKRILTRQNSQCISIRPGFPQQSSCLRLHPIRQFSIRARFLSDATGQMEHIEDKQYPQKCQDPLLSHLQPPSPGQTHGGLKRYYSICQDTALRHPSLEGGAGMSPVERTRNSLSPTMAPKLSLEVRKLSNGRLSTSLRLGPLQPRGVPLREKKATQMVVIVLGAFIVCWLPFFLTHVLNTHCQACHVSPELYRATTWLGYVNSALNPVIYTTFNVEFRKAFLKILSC
# Rattus norvegicus [9] = test: The compound was tested in vivo for biochemical effect against the changes in different brain area levels of DOPA in reserpinized rat corpus striatum at dose 50 uM/kg; Inactive; assay type: functional, organism-based; method in brief: as §1
# Rattus norvegicus [10] = test: The compound was tested in vivo for biochemical effect against the changes in different brain area levels of DOPA in reserpinized rat hemispheres (mainly cortex)at dose 50 uM/kg; Inactive; assay type: functional, organism-based
# Rattus norvegicus [11] = test: The compound was tested in vivo for biochemical effect against the changes in different brain area levels of DOPA in reserpinized rat limbic system at dose 50 uM/kg; Inactive; assay type: functional, organism-based
# Rattus norvegicus [12] = test: The compound was tested in vivo for biochemical effect against the changes in different brain area levels of DOPA in reserpinized rat hemispheres (mainly cortex)at does 50 uM/kg; Inactive; assay type: functional, organism-based; method in brief: as §1
# Rattus norvegicus [13] = test: The compound was tested in vivo for biochemical effect against the changes in different brain area levels of DOPA in reserpinized rat limbic system at does 50 uM/kg; Inactive; assay type: functional, organism-based; method in brief: as §1
# Rattus norvegicus [14] = test: The compound was tested in vivo for biochemical effect against the changes in different brain area levels of DOPA in reserpinized rat hemispheres (mainly cortex)at dose 12.5 uM/kg; Partial effect; assay type: functional, organism-based
# Rattus norvegicus [15] = test: The compound was tested in vivo for biochemical effect against the changes in different brain area levels of DOPA in reserpinized rat limbic system at dose 12.5 uM/kg; Partial effect; assay type: functional, organism-based
# Rattus norvegicus [16] = test: The compound was tested in vivo for biochemical effect against the changes in different brain area levels of DOPA in reserpinized rat corpus striatum at dose 12.5 uM/kg; Partial effect; assay type: functional, organism-based; method in brief: as §1
# Rattus norvegicus [17] = test: The compound was tested in vivo for biochemical effect against the changes in different brain area levels of DOPA in reserpinized rat limbic system at dose 12.5 umol/kg; Partial effect; assay type: functional, organism-based
# Rattus norvegicus [18] = test: The compound was tested in vivo for biochemical effect against the changes in different brain area levels of DOPA in reserpinized rat hemispheres (mainly cortex)at doest 12.5 umol/kg; Inactive; assay type: functional, organism-based
# Rattus norvegicus [19] = test: The compound was tested in vivo for biochemical effect against the changes in different brain area levels of DOPA in reserpinized rat corpus striatum at dose 12.5 umol/kg; Partial effect; assay type: functional, organism-based
# Rattus norvegicus [20] = test: The compound was tested in vivo for biochemical effect against the changes in different brain area levels of 5-HTP in reserpinized rat hemispheres (mainly cortex)at dose 25 uM/kg; Inactive; assay type: functional, organism-based
# Rattus norvegicus [21] = test: The compound was tested in vivo for biochemical effect against the changes in different brain area levels of DOPA in reserpinized rat limbic system at dose 25 uM/kg; Inactive; assay type: functional, organism-based
# Rattus norvegicus [22] = test: The compound was tested in vivo for biochemical effect against the changes in different brain area levels of DOPA in reserpinized rat hemispheres (mainly cortex)at does 25 uM/kg; Inactive; assay type: functional, organism-based
# Rattus norvegicus [23] = test: The compound was tested in vivo for biochemical effect against the changes in different brain area levels of 5-HTP in reserpinized rat corpus striatum at dose 25 uM/kg; Inactive; assay type: functional, organism-based
# Rattus norvegicus [24] = test: The compound was tested in vivo for biochemical effect against the changes in different brain area levels of 5-HTP in reserpinized rat limbic system at dose 25 uM/kg; Inactive; assay type: functional, organism-based
# Rattus norvegicus [25] = test: The compound was tested in vivo for biochemical effect against the changes in different brain area levels of DOPA in reserpinized rat corpus striatum at dose 25 uM/kg; Inactive; assay type: functional, organism-based
# Rattus norvegicus [26] = test: The compound was tested in vivo for biochemical effect against the changes in different brain area levels of DOPA in reserpinized rat hemispheres (mainly cortex)at dose 12.5 uM/kg; Inactive; assay type: functional, organism-based
# Rattus norvegicus [27] = test: The compound was tested in vivo for biochemical effect against the changes in different brain area levels of DOPA in reserpinized rat limbic system at dose 12.5 uM/kg; Inactive; assay type: functional, organism-based
# Rattus norvegicus [28] = test: The compound was tested in vivo for biochemical effect against the changes in different brain area levels of DOPA in reserpinized rat corpus striatum at dose 12.5 uM/kg; Inactive; assay type: functional, organism-based; method in brief: as §1
Ki (D(2) dopamine receptor) [nM],Ki [4] [nM],Ki [7] [nM],Ki (D(3) dopamine receptor; read-out: Ki) [nM],SMILES,ED50 (Rattus norvegicus [2]) [µmol/kg],ED50 (Rattus norvegicus [5]) [µmol/kg],ED50 (Rattus norvegicus [8]) [µmol/kg],further results
28,187,5.1,159,CCCN(CCCOc1cccc(Cl)c1)C1CCc2ccc3[nH]cc(C=O)c3c2C1 (centres undefined),4.01,5.12,4.79,ED50 (Rattus norvegicus [9]): inactive; ED50 (Rattus norvegicus [10]): inactive; ED50 (Rattus norvegicus [11]): inactive
> 1000,,,,O=Cc1c[nH]c2ccc3c(c12)CC(N1CCCC1)CC3 (centres undefined),0.58,0.86,0.58,ED50 (Rattus norvegicus [14]): Weak activity; ED50 (Rattus norvegicus [15]): Weak activity; ED50 (Rattus norvegicus [16]): Weak activity; Ki (D(3) dopamine receptor; cho): Not Active
5.8,14,0.9,19,CCCN(CCCc1ccccc1)[C@@H]1CCc2ccc3[nH]cc(C=O)c3c2C1,0.43,0.75,,ED50 (Rattus norvegicus [17]): Weak activity; ED50 (Rattus norvegicus [18]): inactive; ED50 (Rattus norvegicus [19]): Weak activity
859,1620,250,1270,CCCN(CCCCN1C(=O)CC(C)(C)CC1=O)[C@H]1CCc2ccc3[nH]cc(C=O)c3c2C1,,,,ED50 (Rattus norvegicus [20]): inactive; ED50 (Rattus norvegicus [21]): inactive; ED50 (Rattus norvegicus [22]): inactive; ED50 (Rattus norvegicus [23]): inactive; ED50 (Rattus norvegicus [24]): inactive; ED50 (Rattus norvegicus [25]): inactive
62,119,5,154,CCCN(CCCCN1C(=O)CC(C)(C)CC1=O)[C@@H]1CCc2ccc3[nH]cc(C=O)c3c2C1,2.98,4.63,3.78,ED50 (Rattus norvegicus [26]): inactive; ED50 (Rattus norvegicus [27]): inactive; ED50 (Rattus norvegicus [28]): inactive

SMILES,Ki (D(2) dopamine receptor) [nM],Ki [4] [nM],Ki [7] [nM],Ki (D(3) dopamine receptor; read-out: Ki) [nM],ED50 (Rattus norvegicus [2]) [µmol/kg],ED50 (Rattus norvegicus [5]) [µmol/kg],ED50 (Rattus norvegicus [8]) [µmol/kg],further results
CCCN(CC(C)C)[C@@H]1CCc2ccc3[nH]ccc3c2C1,5.7,219,35,18,1.23,3.59,1.8,ED50 (Rattus norvegicus [1]): inactive; ED50 (Rattus norvegicus [3]): inactive; ED50 (Rattus norvegicus [6]): inactive
CN(C)[C@H]1CCc2ccc3[nH]cc(C=O)c3c2C1,250,,,,12.1,15.3,13.1,ED50 (Rattus norvegicus [9]): inactive; ED50 (Rattus norvegicus [12]): inactive; ED50 (Rattus norvegicus [13]): inactive
